From ChEMBL document CHEMBL1212854, “The structure-activity relationships of A-ring-substituted aromathecin topoisomerase I inhibitors strongly support a camptothecin-like binding mode” (2010)
The source made the active and inactive calls. No cut-off for these calls is given here.

Tests used:
[1] = target: T1, DNA topoisomerase 1 (Homo sapiens) (UniProt P11387); assay: Inhibition of human recombinant Top1-mediated DNA cleavage at 0.1 to 100 uM after 20 mins relative to camptothecin; design: scale not given: the % may be the effect or the level left
T1 sequence (whole entry): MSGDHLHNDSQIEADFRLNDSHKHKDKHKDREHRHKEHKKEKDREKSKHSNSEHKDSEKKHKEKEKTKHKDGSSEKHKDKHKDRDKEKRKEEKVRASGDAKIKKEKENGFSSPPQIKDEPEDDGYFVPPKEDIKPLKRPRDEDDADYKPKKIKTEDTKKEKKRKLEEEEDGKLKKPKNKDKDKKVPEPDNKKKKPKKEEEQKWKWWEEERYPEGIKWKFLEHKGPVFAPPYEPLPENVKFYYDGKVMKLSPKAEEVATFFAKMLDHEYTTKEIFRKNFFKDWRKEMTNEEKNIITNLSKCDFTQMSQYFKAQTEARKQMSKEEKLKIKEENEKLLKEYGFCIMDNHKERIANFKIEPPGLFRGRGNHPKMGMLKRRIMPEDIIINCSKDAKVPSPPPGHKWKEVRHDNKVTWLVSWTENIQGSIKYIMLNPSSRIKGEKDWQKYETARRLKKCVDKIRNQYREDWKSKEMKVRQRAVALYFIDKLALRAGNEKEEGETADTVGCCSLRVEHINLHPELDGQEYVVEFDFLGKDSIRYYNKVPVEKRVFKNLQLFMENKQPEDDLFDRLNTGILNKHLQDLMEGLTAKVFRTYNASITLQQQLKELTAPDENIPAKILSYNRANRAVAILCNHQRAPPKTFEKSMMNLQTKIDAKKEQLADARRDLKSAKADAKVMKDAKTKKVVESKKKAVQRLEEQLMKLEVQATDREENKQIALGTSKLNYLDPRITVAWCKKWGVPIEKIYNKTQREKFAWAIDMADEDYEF
Procedure, shortened: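 Human recombinant Top1 purified from baculovirus. Substrate is a 117-bp oligonucleotide, about 2 nM, 3′-end labelled with 32P-dGTP by Klenow fill-in. Stopped with 0.5% SDS, run on 20% denaturing PAGE and phosphorimaged. Cleavage graded 0 to +++ against 1 μM camptothecin.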

OVCAR-3 = assay: Cytotoxicity against human OVCAR-3 cells; format: functional
Procedure, shortened: (§1)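 NCI 60-cell-line screen (eight solid-tumour subpanels plus leukemia). A one-dose pass at 10−5 M came first. Selected compounds were then run at five concentrations from 10−8 to 10−4 M. GI50 is the concentration giving 50% growth inhibition.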

UACC-62 = assay: Cytotoxicity against human UACC62 cells; format: functional; procedure, shortened: as §1
SN12C = assay: Cytotoxicity against human SN12C cells; format: functional; procedure, shortened: as §1
DU-145 = assay: Cytotoxicity against human DU145 cells; format: functional; procedure, shortened: as §1
MCF7 = assay: Cytotoxicity against human MCF7 cells; format: functional; procedure, shortened: as §1
SF-539 = assay: Cytotoxicity against human SF539 cells; format: functional; procedure, shortened: as §1
HCT-116 = assay: Cytotoxicity against human HCT116 cells; format: functional; procedure, shortened: as §1
HOP-62 = assay: Cytotoxicity against human HOP62 cells; format: functional; procedure, shortened: as §1

Activity [1] | Compound | GI50 (OVCAR-3) [nM] | GI50 (UACC-62) [nM] | GI50 (SN12C) [nM] | GI50 (DU-145) [nM] | GI50 (MCF7) [nM] | GI50 (SF-539) [nM] | GI50 (HCT-116) [nM] | GI50 (HOP-62) [nM]
20% | CN1CCN(Cc2c3c(nc4ccc(Cl)cc24)-c2cc4ccccc4c(=O)n2C3)CC1 | 1510 | 1410 | 1780 | 2750 | 3310 | 1580 | 150 | 2290
20% | CN1CCN(Cc2c3c(nc4cc(Cl)ccc24)-c2cc4ccccc4c(=O)n2C3)CC1 | 15100 | 17000 | 19000 | 23400 | 10900 | 15100 | 13500 | 18100
20% | O=c1c2ccccc2cc2n1Cc1c-2nc2ccc(Cl)cc2c1CN1CC[C@H](O)C1 | 1860 | 740 |  | 1660 | 370 | 1260 | 1100 | 1050
inactive | COc1cc2nc3c(c(CN4CCN(C)CC4)c2cc1OC)Cn1c-3cc2ccccc2c1=O |  |  |  |  |  |  |  | 
50% | Cc1cc2c(CN3CCN(C)CC3)c3c(nc2cc1F)-c1cc2ccccc2c(=O)n1C3 | 14600 | 16200 | 16000 | 2630 | 1800 | 6460 | 1800 | 20100
inactive | CN1CCN(Cc2c3c(nc4cccc(Cl)c24)-c2cc4ccccc4c(=O)n2C3)CC1 | 4170 | 15500 | 13800 | 9770 | 1000 | 1510 | 1410 | 1860
inactive | COc1cc2nc3c(c(CNCCCn4ccnc4)c2cc1OC)Cn1c-3cc2ccccc2c1=O |  |  |  |  |  |  |  | 
inactive | COc1cc2nc3c(c(Cn4ccnc4)c2cc1OC)Cn1c-3cc2ccccc2c1=O |  |  |  |  |  |  |  | 
50% | O=c1c2ccccc2cc2n1Cc1c-2nc2cc3c(cc2c1CN1CC[C@H](O)C1)OCCO3 | 1840 | 460 | 940 | 1020 | 270 | 490 | 820 | 1010
50% | O=c1c2ccccc2cc2n1Cc1c-2nc2cc3c(cc2c1CN1CC[C@H](O)C1)OCO3 | > 100000 | 350 | 790 |  | 70 | 600 | 850 | 480
50% | CN1CCN(Cc2c3c(nc4cc5c(cc24)OCO5)-c2cc4ccccc4c(=O)n2C3)CC1 | 16200 | 1620 | 2340 | 51300 | 380 | 11700 | 1450 | 17000
75% | O=c1c2ccccc2cc2n1Cc1c-2nc2cc3c(cc2c1CN1CCOCC1)OCCO3 | 1700 | 990 | 2570 | 930 | 300 | 810 | 1330 | 3800
20% | Cc1cc2c(CN)c3c(nc2cc1F)-c1cc2ccccc2c(=O)n1C3 |  |  |  |  |  |  |  | 
inactive | COc1cc2nc3c(c(CCl)c2cc1OC)Cn1c-3cc2ccccc2c1=O |  |  |  |  |  |  |  | 

The remaining lines, values behind:

Compound | Activity [1] | GI50 (OVCAR-3) [nM] | GI50 (UACC-62) [nM] | GI50 (SN12C) [nM] | GI50 (DU-145) [nM] | GI50 (MCF7) [nM] | GI50 (SF-539) [nM] | GI50 (HCT-116) [nM] | GI50 (HOP-62) [nM]
O=c1c2ccccc2cc2n1Cc1c-2nc2cc3c(cc2c1CNCCO)OCO3 | 50% | 1550 | 470 | 1910 | 1820 | 280 | 1350 | 950 | 660
O=c1c2ccccc2cc2n1Cc1c-2nc2cc3c(cc2c1CCCCl)OCCO3 | inactive |  |  |  |  |  |  |  | 
COc1cc2c3c(n(CCCN4CCOCC4)c(=O)c2cc1OC)-c1cc2c(cc1C3=O)OCO2 [INDOTECAN] | Active |  | 30 |  |  | 370 | 40 |  | 
NCCCc1c2c(nc3cc4c(cc13)OCCO4)-c1cc3ccccc3c(=O)n1C2 | 75% | 1950 | 1620 | 1860 | 1820 | 1050 | 1860 | 1950 | 2140
O=c1c2ccccc2cc2n1Cc1c-2nc2cc3c(cc2c1CNCCO)OCCO3 | 50% | 1950 | 1160 | 5750 | 2040 | 440 | 4260 | 2630 | 5690
O=c1c2ccccc2cc2n1Cc1c-2nc2ccc(Cl)cc2c1CNCCO | 50% | 6460 | 2040 | 10200 |  | 230 | 4360 | 2140 | 7240
O=c1c2ccccc2cc2n1Cc1cc3ccccc3nc1-2 [ROSETTACIN] | 50% | > 100000 | > 100000 | > 100000 | > 100000 | 60300 | > 100000 | 57300 | > 100000
O=c1c2ccccc2cc2n1Cc1c-2nc2cc3c(cc2c1Cn1ccnc1)OCCO3 | 75% | 18600 | 21400 | 81300 | > 100000 | 300 | 4370 | > 100000 | 19500
Cc1cc2c(CNCCCn3ccnc3)c3c(nc2cc1F)-c1cc2ccccc2c(=O)n1C3 | inactive | 4680 | > 100000 | 1800 | 6240 | 2210 | 1100 | 3050 | 36700
O=c1c2ccccc2cc2n1Cc1c-2nc2cc3c(cc2c1CCCn1ccnc1)OCCO3 | 50% | 7080 | 930 | 12600 | 2880 | 190 | 1950 | 1950 | 570
O=c1c2ccccc2cc2n1Cc1c-2nc2cccc(Cl)c2c1CN1CC[C@H](O)C1 | 20% | 2630 | 3090 | 3710 | 3980 | 370 | 1950 | 1550 | 1660
COc1cc2c3c(n(CCCn4ccnc4)c(=O)c2cc1OC)-c1cc2c(cc1C3=O)OCO2 [INDIMITECAN] | Active | 85 | < 10 | < 10 | < 10 | 10 | 37 | < 10 | < 10
CN(C)Cc1c2c(nc3cc4c(cc13)OCO4)-c1cc3ccccc3c(=O)n1C2 | 50% |  |  |  |  |  |  |  | 
CN(C)Cc1c2c(nc3cc4c(cc13)OCCO4)-c1cc3ccccc3c(=O)n1C2 | 75% | 2190 | 1660 | 2510 | 2190 | 300 | 2690 | 1170 | 3310
O=c1c2ccccc2cc2n1Cc1c-2nc2cc3c(cc2c1CCCN1CCOCC1)OCCO3 | 50% | 1840 | 1150 | 1130 | 760 | 60 | 1150 | 1420 | 540
O=c1c2ccccc2cc2n1Cc1c-2nc2cc3c(cc2c1CCCNCCO)OCCO3 | 0% | 1840 | 460 | 940 | 1020 | 270 | 490 | 820 | 1010
O=c1c2ccccc2cc2n1Cc1c-2nc2cc3c(cc2c1CNCCCn1ccnc1)OCO3 | 50% | 4260 | 3390 | 5890 | 2570 | 480 | 2140 | 1320 | 5010
O=c1c2ccccc2cc2n1Cc1c-2nc2ccc(Cl)cc2c1Cn1ccnc1 | 20% | 690 | 310 | 1540 | 480 | 190 | 390 | 400 | 460
O=c1c2ccccc2cc2n1Cc1c-2nc2cccc(Cl)c2c1CNCCCn1ccnc1 | 75% | 4900 | 7240 | 6030 | 1020 | 550 | 1900 | 1580 | 2510
